Screening data from PubChem.
Yeast lifespan up: compounds extending yeast replicative lifespan, primary screen, S. cerevisiae, OD615; S. cerevisiae growth with nicotinamide; deaD strain in restrictive glucose medium; inhibition of the nicotinamide effect, % at 10 µM; hit rate 0.68% among 130,000; AID 775, 2007;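 active means inhibition above a set limit, placed 3 SD over the median of all compounds, cut at about 26% in these data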;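 further: 0% = nicotinamide-treated wells and 100% = cells grown without nicotinamide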
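Assay system: DeaD-strain S. cerevisiae. Medium: CSMM-D glucose medium, restrictive. Reagent: nicotinamide, 1.5 mM, co-present with compound. Compound: 10 µM single point, 0.25% DMSO. Schedule: culture preincubation 4 h, compound exposure 48 h, both 30 °C. Detection: absorbance at 615 nm.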
RAM network inh: inhibitors of the yeast RAM network, primary screen, dse1pr::URA3 reporter, 5-FOA selection | inhibition, % at 50 µM | hit rate 1.8% among 190,000 | AID 868, 2007 | S. cerevisiae dse1pr::URA3 reporter, 5-FOA growth OD615, 2 d; analog-sensitive cbk1-as2 kinase mutant strain;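 active means inhibition above a set limit, 3 SD over mean compound inhibition, cut at about 8.4% in these data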;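 further: 0% = DMSO-only wells with no growth and 100% = 10 µM 1-NA-PP1 full growth; inhibition rescues growth on 5-FOA so higher OD means more RAM inhibition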
BB579 growth dn: growth inhibitors of yeast BB579 in restrictive medium, primary screen, yeast lifespan-shortening project, S. cerevisiae; inhibition, % at 10 µM; AID 804, 2007; hit rate 0.51% among 140,000; OD615, 48 h;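 active means inhibition above a set limit, 3 SD over the mean compound inhibition, cut at about 44% in these data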
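Material: Saccharomyces cerevisiae DeaD strain BB579, replicative lifespan model yeast; buffer or medium: CSMM-D restrictive synthetic medium containing dextrose (glucose); compound: 10 µM single dose, DMSO 0.25%; timing: 48 h compound exposure at 30 °C after 4 h preincubation; signal: turbidity as optical density at 615 nm; benchmarks: positive control amphotericin B 10 µg/mL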
sdo1 growth: growth rescue of sdo1-depleted yeast, primary screen, S. cerevisiae, bone marrow failure model. S. cerevisiae sdo1-depleted JHY4D growth rescue, OD600 30 h; stronger effect = higher value; pdr5 snq2 efflux-pump mutant strain. z-score at 10 µM. hit rate 0.21% among 140,000;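 active means z-score above 3 at both the 24 hr and the 30 hr optical density reads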;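 further: z-score against mean and SD of all compound wells on the same plate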
SDO1 rescue DR: SDO1-depleted yeast growth rescue, concentration-response, diseases of bone marrow failure, JHY4D, OD600 | shares compounds with sdo1 growth | S. cerevisiae JHY4D (SDO1-depleted) growth rescue, 30 h; stronger effect = higher value; efflux-deficient strain, SNQ2 and PDR5 mutated | OD recovery (concentration not given with the values) | hit rate 44% among 440 | AID 949, 2007;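 active means yeast growth recovered at 30 hours, either rising with dose fitted slope above 0.001 or with average optical density gain above 0.07, some results past the limit were not filed as active; inactive means growth falling with dose or no effect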;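 further: gain in OD600 from 0 h to 30 h averaged across all seven doses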
* = called active by the depositor; · = not tested or not shown; ! = repeats disagree. The list is not random: actives were taken first. Their share in the collection is about 2.7%.

SMILES	Yeast lifespan up	RAM network inh	BB579 growth dn	sdo1 growth	SDO1 rescue DR
CCOC(=O)c1cnc(SCC(=O)N2CCC(C(N)=O)CC2)nc1N	·	2.7	·	·	·
COc1cccc(NC(=S)NNC(=O)C(C)n2nc(C)c([N+](=O)[O-])c2C)c1 (stereo not drawn)	-9.3	1.4	-35.1	4.03*	0.0629
Cn1c(-c2ccc(Cl)cc2)cnc1NCc1cc2c(cc1[N+](=O)[O-])OCO2	-0.7	-0.8	-21.4	-1.9	·
CCc1cc(=O)oc2cc(OC(C)C(=O)O)c(Cl)cc12 (stereo not drawn)	-22.8	0.5	-12.1	3.07*	0.0919*
CCn1nnnc1SCC(=O)c1ccc2c(c1)OCCO2	0.8	-0.4	-32.3	10.2*	0.0287
CCN1CCN(P2(=O)C=C(c3ccccc3)OC(c3ccccc3)=C2)CC1	-17.4	1.2	-46.4	-1.2	·
COC(=O)c1sccc1NC(=O)c1c(C)noc1C	-26.9	1.5	-2.8	1.2	·
COc1ccc(CCN(C)C(=O)/C=C/c2c(Cl)nc3ccccn23)cc1OC	·	-1.3	·	·	·
O=C(Cc1coc(-c2ccc(F)cc2)n1)Nc1ccccc1	-28.4	1.4	0.6	3.22*	0.0412
COc1ccc(C2C(C(=O)N3CCOCC3)=C(C)NC3=C2C(=O)CC(C)(C)C3)c(OC)c1 (stereo not drawn)	-17.3	0.0	-5.6	8.21*	0.0589
CC1=C(C(=O)N2CCOCC2)C(c2ccccc2F)C2=C(CC(C)(C)CC2=O)N1 (stereo not drawn)	-8.3	3.0	-29.3	1.07	·
CCOc1ccc(S(=O)(=O)N2CCC(C(N)=O)CC2)c2ccccc12	0.5	0.6	-28.8	-0.29	·
COc1cc(/C=N/NC(=S)N/N=C/c2cc(OC)c(OC)c(OC)c2)cc(OC)c1OC	1.9	6.5	-24.2	3.01*	0.0295
CCSC(C)CC1CC(=O)CC(=O)C1 (stereo not drawn)	18.2	0.9	-17.6	0.73	·
COc1ccc(C(C2C(=O)CC(C)(C)CC2=O)C2C(=O)CC(C)(C)CC2=O)cc1COCC(F)(F)F	7.9	0.7	-11.7	14.4*	0.0817*
Cc1cc(NC(=O)C2C3C(=O)N(c4cccnc4)C(C(=O)NC(C)(C)C)C34C=CC2(C)O4)no1 (stereo not drawn)	·	2.5	·	·	·
CCOC(=O)C1CCCN(C(=O)Nc2cccc(Cl)c2)C1 (stereo not drawn)	9.3	0.1	-44.3	2.34	0.065
OCCNc1nc(-c2ccccc2)nc2ccccc12	·	1.1	·	·	·
C=CCNC(=S)NNC(=O)c1ccc(OCC(C)C)cc1	-1.1	0.6	-56.7	6.21*	0.094*
Nc1cc(-c2ccc(Br)cc2)[nH]n1	-6.2	0.9	-32.6	5.4*	0.0956*
CCOC(=O)C(NC(=O)OC(C)C)(Nc1nccs1)C(F)(F)F (stereo not drawn)	-11.0	2.7	-9.8	13.3*	0.0884*
Cc1ncc([N+](=O)[O-])n1CC(=O)NC(C)(C)C	2.5	1.8	-23.8	-0.77	·
Cn1c(=O)[nH]c(=O)c2c1nc(N1CCCC1)n2CCCSc1nnnn1-c1ccccc1	-3.1	3.9	-4.0	2.35	0.101
O=C(COC(=O)/C=C/c1ccccc1[N+](=O)[O-])Nc1ccc(OC(F)F)cc1	2.6	3.3	3.4	11.3*	0.067
NC(=O)COc1ccc(-n2cnnn2)cc1	·	-0.4	·	·	·
SMILES	Yeast lifespan up	RAM network inh	BB579 growth dn	sdo1 growth	SDO1 rescue DR
CCCc1nn(C)c(C(=O)Nc2ccc3ccccc3c2)c1Cl	-0.3	10.9*	-28.1	4.12*	0.0962*
Clc1ncc2[nH]cnc2n1	·	0.7	·	·	·
Cc1cc(C)c(-c2csc(NC(=O)COC(=O)c3ccc4c(c3)OCO4)n2)c(C)c1	5.3	4.5	-27.7	0.97	0.0538
CCc1ccc(S(=O)(=O)NCCc2csc(-c3cccnc3)n2)s1	1.7	0.3	-31.5	4.36*	0.0517
CC1CCN(C(c2ccc(N(C)C)cc2)c2nnnn2C(C)(C)C)CC1 (stereo not drawn)	-2.8	2.3	-3.1	0.76	·
O=C(CCSCCc1ccccn1)Nc1ccccn1	-5.2	0.0	-1.9	0.41	·
COc1ccccc1/C=C/C(=O)NC(=S)Nc1ccc(S(=O)(=O)N(C)c2ccccc2)cc1	17.2	4.3	-33.2	2.02	0.0473
CCCCCCCCNC(=O)c1cnccn1	7.8	-1.4	-6.2	9.37*	0.0526
O=C(NCCO)c1nc(NCCO)c2ccccc2n1	-3.4	1.1	-26.4	5.58*	0.0311
CCc1nnc(NC(=O)CCN(c2cc(C)cc(C)c2)S(=O)(=O)c2ccc(Cl)cc2)s1	7.5	3.3	-18.2	-0.6	·
CSCCC(NS(=O)(=O)c1ccc(Cl)cc1)C(=O)OCC(=O)c1c(C)[nH]c2ccccc12 (stereo not drawn)	1.2	10.0*	-22.6	6.22*	0.053
CCSc1ncc(Cl)c(C(=O)Nc2sc3c(c2C(=O)NCc2cccnc2)CCCC3)n1	-12.5	3.4	-28.3	1.2	0.072*
Cc1cc(NC(=O)c2cccs2)n(-c2ccccc2)n1	-6.4	-1.4	-15.6	3.47*	0.0834*
CSCC[C@H](NC(=O)OC(C)(C)C)c1nnc(SCC(N)=O)o1	-8.3	0.7	-42.5	9.56*	0.0458*
Cc1nc(SCC(N)=O)[nH]c(=O)c1Cc1ccc(OC(C)C)cc1	5.3	0.8	-8.3	0.4	·
O=C(COC(=O)c1ccc(CNS(=O)(=O)c2ccc(F)c(Cl)c2)cc1)NC1CCCCCCC1	1.8	3.6	-37.6	-1.2	·
CCOC(=O)c1cccnc1SCC(=O)NC(C)CC (stereo not drawn)	-3.6	-0.2	-33.1	2.04	0.0902*
CCc1ccc(S(=O)(=O)NCCc2csc(-c3ccccc3)n2)s1	34.6	8.5*	-17.7	4.3*	0.0678
O=C(c1cccnc1)N1CCN(Cc2ccccc2Br)CC1	4.2	0.9	-27.0	0.26	·
COC(=O)c1nn(-c2ccc(OC)cc2)c(=O)cc1Oc1ccccc1	-18.8	-0.3	-21.1	-0.46	·
Cc1ccc(C)n1CCN1CCN(C(=O)c2ccco2)CC1	-12.6	2.5	-31.3	3.01*!	0.0521
COc1ccc(OCC(O)Cn2c(Nc3ccccc3)nc3c2c(=O)n(C)c(=O)n3C)cc1 (stereo not drawn)	0.1	2.9	-67.0	1.2	0.0518*
Cc1ccc(CN(C(=O)c2c(F)cccc2F)C2CC(C)(C)NC(C)(C)C2)o1	5.6	0.3	-47.1	0.39	·
COC(=O)C1(C(=O)OC)NOC2C(=O)N(c3ccccc3)C(=O)C21 (stereo not drawn)	-3.7	0.5	-20.5	7.77*	0.0924*
COc1cccc(NC(=O)Nc2ccc3c(c2)nnn3C)c1	·	3.0	-43.6	0.2	0.0788*
O=C1CCCc2c1cc(C(=O)O)c(=O)n2-c1ccccc1	·	2.4	·	·	·
COc1cc(C(=O)N2CCC(C(=O)Nc3cccc(C(C)=O)c3)CC2)cc(OC)c1OC	-4.6	-0.4	-34.6	2.8	0.0591
CCC(C(=O)NC1CCCC1)N(C(=O)Cn1nnc(-c2ccc(C)o2)n1)c1cnc2ccccc2c1 (stereo not drawn)	-4.5	5.9	-22.2	-1.34	·
Cc1ccccc1N1CCN(Cc2c[nH]c3ccccc23)CC1	-1.3	1.1	-22.8	7.55*	0.0619
